8 compounds from ChEMBL document CHEMBL4350962, “Expanding the Chemical Space of Withaferin A by Incorporating Silicon To Improve Its Clinical Potential on Human Ovarian Carcinoma Cells” (J Med Chem, 2019) can be followed below.

The test system of data set [1] is A2780. The data set is described as follows: Cell cycle arrest in cisplatin-sensitive human A2780 cells assessed as increase in DNA fragmentation after 48 hrs by DAPI-staining based assay. Type of data set: functional. The gist of the method:
(§1)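 A2780 cells seeded in T25 flasks, 24 h at 37 °C, then exposed 48 h to vehicle or compound at several concentrations. 1 x 10⁶ cells/mL spun at 400 g for 5 min, resuspended in lysis buffer with DAPI, 5 min at 37 °C, then stabilization buffer added. DNA content read by image cytometry to give sub-G1, G0/G1, S and G2 fractions; mean ± s.e. mean, n = 2.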

The subject of data set [2] is A2780. Description: Antiproliferative activity against cisplatin-sensitive human A2780 cells measured after 96 hrs by MTT assay. Format: functional, cell-based. As to conditions: for IC50: A2780, 96 h. An outline of the steps: (§2)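 Cells kept in DMEM or RPMI 1640 with 10% FBS and 5% penicillin-streptomycin at 37 °C, 5% CO2, seeded at 1 x 10⁴ cells/mL and left 24 h to adhere. Compounds or vehicle added over a concentration range for 96 h, then MTT 4 h; formazan dissolved in DMSO, absorbance read at 540 nm relative to control. IC50 given as mean ± SD of three independent experiments in duplicate.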
Background: Tetrazolium dyes change colour on reduction, which living cells bring about.

Data set [3] can be described thus: (§3) Antiproliferative activity against cisplatin-resistant human A2780/CP70 cells measured after 96 hrs by MTT assay. Type of data set: functional. As to conditions: A2780/CP70, 96 h. An outline of the steps: as §2
The next data set has as its system ARPE-19. The data set is described as follows: Cytotoxicity against human ARPE19 cells measured after 96 hrs by MTT assay. As to conditions: ARPE-19, 96 h. Format: cell-based. The gist of the method:
as §2

A short description of data set [4]: Selectivity index, ratio of IC50 for human ARPE19 cells to IC50 for cisplatin-sensitive human A2780 cells. Type of data set: toxicity. To be noted: ARPE19 cells versus cisplatin-sensitive A2780 cells, read-out: Ratio IC50.
A short description of data set [5]: Selectivity index, ratio of IC50 for human ARPE19 cells to IC50 for cisplatin-resistant human A2780/CP70 cells. To be noted: ARPE19 cells versus cisplatin-resistant A2780/CP70 cells, read-out: Ratio IC50. Type of data set: toxicity.
In data set [6] the test system is A2780. Description: Cell cycle arrest in cisplatin-sensitive human A2780 cells assessed as increase in accumulation at sub-G0/G1 phase at 10 to 60 uM after 48 hrs by DAPI-staining based assay. Type of data set: functional. An outline of the steps:
as §1

For data set [7], the system named is A2780. The data set is described as follows: Cell cycle arrest in cisplatin-sensitive human A2780 cells assessed as accumulation at G0/G1 phase at 10 to 60 uM after 48 hrs by DAPI-staining based assay. Type of data set: functional. The gist of the method:
as §1

The species entered for another data set is Homo sapiens. The description is as §3. Format: functional. An outline of the steps: as §2
The subject of data set [8] is A2780. Description: Cell cycle arrest in cisplatin-sensitive human A2780 cells assessed as increase in accumulation at sub-G0/G1 phase at 5 to 10 uM after 48 hrs by DAPI-staining based assay. Format: functional. An outline of the steps: as §1
The subject of data set [9] is A2780. The data set is described as follows: Cell cycle arrest in cisplatin-sensitive human A2780 cells assessed as accumulation at G0/G1 phase at 5 to 10 uM after 48 hrs by DAPI-staining based assay. Type of data set: functional. The gist of the method:
as §1

Active and inactive are the calls of the source. The calls are words filed in the database; no cut-off is given here.

`CC1=C(CO[Si](C)(C)C(C)(C)C)C(=O)O[C@@H]([C@@H](C)[C@H]2CC[C@H]3[C@@H]4C[C@H]5O[C@]56C(=O)C=CC(=O)[C@]6(C)[C@H]4CC[C@]23C)C1`: in the data set on A2780 [1], the Activity entry is “Dose-dependent effect”. Besides, the figures for the IC50 (in the data set with A2780 [2]; in data set [3]; with ARPE-19) were 17 nM, over 100 nM and 1660 nM, respectively. Further, the selectivity ratio in data set [4] amounted to 97.7; in data set [5] it was 11.3. The outcome with A2780 [6] was Active. Further, the outcome with A2780 [7] was inactive.
Take `CCCCCC[Si](CCCCCC)(CCCCCC)OCC1=C(C)C[C@H]([C@@H](C)[C@H]2CC[C@H]3[C@@H]4C[C@H]5O[C@]56[C@@H](O)C=CC(=O)[C@]6(C)[C@H]4CC[C@]23C)OC1=O`: the result with A2780 [2] and in the data set listed under Homo sapiens was inactive.
Consider `CC1=C(CO[Si](C)(C)C(C)(C)C)C(=O)O[C@@H]([C@@H](C)[C@H]2CC[C@H]3[C@@H]4C[C@H]5O[C@]56[C@@H](O)C=CC(=O)[C@]6(C)[C@H]4CC[C@]23C)C1`, for which the Activity entry in the data set with A2780 [1] is “Dose-dependent effect”. In addition, the result in the data set on A2780 [8] was Active. Further, the values for the IC50 (with A2780 [2]; in data set [3]; with ARPE-19) were 47.5 nM, over 100 nM and 12.4 nM, respectively. For the same compound, the values for the selectivity ratio in data set [4] and in data set [5] were 0.3 and 0.1, respectively. Further, the result in the data set with A2780 [9] was inactive.
As for `CCCCCC[Si](CCCCCC)(CCCCCC)OCC1=C(C)C[C@H]([C@@H](C)[C@H]2CC[C@H]3[C@@H]4C[C@H]5O[C@]56C(=O)C=CC(=O)[C@]6(C)[C@H]4CC[C@]23C)OC1=O`, the outcome in the data set with A2780 [2] and in the data set filed under Homo sapiens was inactive.
`CCC[Si](CCC)(CCC)OCC1=C(C)C[C@H]([C@@H](C)[C@H]2CC[C@H]3[C@@H]4C[C@H]5O[C@]56[C@@H](O[Si](CCC)(CCC)CCC)C=CC(=O)[C@]6(C)[C@H]4CC[C@]23C)OC1=O`: the result with A2780 [2] and in the data set filed under Homo sapiens was inactive.
As to `CC1=C(CO[Si](C(C)C)(C(C)C)C(C)C)C(=O)O[C@@H]([C@@H](C)[C@H]2CC[C@H]3[C@@H]4C[C@H]5O[C@]56C(=O)C=CC(=O)[C@]6(C)[C@H]4CC[C@]23C)C1`, the IC50 in the data set on A2780 [2] stood at 35 nM; in data set [3], 35 nM; in the data set on ARPE-19 it was 37.5 nM. Further, the selectivity ratio in data set [4] and in data set [5] was 1.1 each time.
Consider `CC1=C(CO[Si](C)(c2ccccc2)c2ccccc2)C(=O)O[C@@H]([C@@H](C)[C@H]2CC[C@H]3[C@@H]4C[C@H]5O[C@]56C(O[Si](C)(c5ccccc5)c5ccccc5)C=CC(=O)[C@]6(C)[C@H]4CC[C@]23C)C1` (stereo partly drawn), for which the outcome in the data set listed under Homo sapiens was inactive.
Consider `CC1=C(CO)C(=O)O[C@@H]([C@@H](C)[C@H]2CC[C@H]3[C@@H]4C[C@H]5O[C@]56[C@@H](O[Si](C)(C)C(C)C)C=CC(=O)[C@]6(C)[C@H]4CC[C@]23C)C1`, for which the figures for the IC50 (in the data set with A2780 [2]; in data set [3]; with ARPE-19) were 34 nM, 23 nM and 310 nM, respectively. Also, the figures for the selectivity ratio in [4] and in data set [5] were 9.1 and 13.5, respectively.

The term IC50 denotes the concentration at which inhibition is half-maximal. Read a high IC50 as weaker potency in that assay.
